Source: PubChem BioAssay (several laboratories)
Hits are enriched below; roughly 4.7% of the tested compounds scored in any of these assays.
IMP-1 inh: IMP-1 metallo-beta-lactamase inhibitors, primary screen, biochemical, epi-absorbance readout, Pseudomonas aeruginosa enzyme. inhibition, % at 5.6 µM. metallo-beta-lactamase IMP-1 (Pseudomonas aeruginosa). purified IMP-1, nitrocefin hydrolysis, epi-absorbance fluorescence. 0.45% of 290,000 active. AID 1556, 2009;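 active means inhibition above the mean plus 3 SD of all compounds in the same screening run, cut at about 4.5% in these data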;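 further: 0% = IMP-1 with DMSO and 100% = DMSO wells lacking enzyme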
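System: purified recombinant IMP-1 beta-lactamase. Medium: Zinc- and detergent-supplemented HEPES buffer, pH 7.1. Compound: one 5.6 µM dose […]. Schedule: 15 min preincubation plus 25 min reaction at 25 °C. Technique: Epi-absorbance fluorescence, 480 nm excitation, 530 nm emission.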
697 NFkB inh: inhibitors of PMA/ionomycin-induced NF-kB reporter, 697 cells, primary screen, B-cell NF-kB inhibitor project, cell-based, luminescence, uHTS. 0.33% of 330,000 active. AID 435022, 2010. 697 B-cell NF-kB luciferase reporter, 16 h. inhibition, % at 4 µM; in the data active means inhibition above about 35%
Mdm2-MdmX inh: inhibitors of human Mdm2-MdmX association, primary screen, cell-based, luminescence, split luciferase, SaOS-2, uHTS; Protein Mdm4 (Homo sapiens) + E3 ubiquitin-protein ligase Mdm2 (Homo sapiens), …; 3% of 330,000 active; inhibition, % at 8 µM; SaOS-2 split-luciferase Mdm2/MdmX complementation;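 active means inhibition of at least 50% at 8 µM in the primary screen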
VIM-2 inhibitor: VIM-2 metallo-beta-lactamase inhibitors, primary screen, biochemical, epi-absorbance readout, Pseudomonas aeruginosa enzyme. inhibition, % at 5.6 µM. 0.89% of 290,000 active. AID 1527, 2009. purified VIM-2, nitrocefin hydrolysis, epi-absorbance fluorescence;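 active means inhibition above the mean of all tested compounds plus 3 SD, cutoff set per screening run, cut at about 7.5% in these data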;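 further: red hydrolysis product quenches plate fluorescence so inhibitors raise well fluorescence; 0% = enzyme with DMSO and 100% = DMSO without enzyme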
aSyn 5UTR inh: MLPCN primary screen, SNCA 5' untranslated region. alpha-synuclein 5'UTR reporter, inhibitor activity. inhibition, % (tested at 7.5 µM). 0.82% of 300,000 active. AID 1813, 2009; in the data active means inhibition above about 60%; inconclusive means no clear call, values can overlap the other calls;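 further: H4 neuroglioblastoma cells stably carrying SNCA 5'UTR luciferase fusion; 0% = DMSO wells and 100% = positive control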
Jurkat NFkB inh: inhibitors of induced NF-kB luciferase reporter, primary screen, TCR NF-kB activation inhibitor project, cell-based, luminescence, uHTS; inhibition, % at 4 µM; 0.53% of 330,000 active; Jurkat, PMA/ionomycin-induced NF-kB luciferase reporter; in the data active means inhibition above about 50%
Mdm2-MdmX conf: Mdm2-MdmX complex disruptors, retested hits, confirmation, luminescence, single concentration; 55% of 10,000 active; inhibition, % at 8 µM; AID 489028, 2010; Mdm2-MdmX binding, luminescent assay; shares compounds with Mdm2-MdmX inh; in the data active means inhibition above about 40%
FLuc counter: full-length luciferase signal inhibition, confirmation, counter-screen for Mdm2/MdmX interaction inhibitor project, cell-based, single concentration, SaOS-2. shares compounds with Mdm2-MdmX inh. SaOS-2 full-length luciferase counterscreen, luminescence. inhibition, % at 8 µM. 77% of 6,200 active;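 active means mean inhibition at 8 µM reaching about 37%, which flags the compound as non-specific, limit read from the data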;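 further: p53-null SaOS-2 cells with luciferase driven by a doxycycline-inducible promoter; compound on cells about two nights before reading with doxycycline added after day one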
The depositor's hits bear a star; ? = inconclusive; · = no result given.

SMILES	IMP-1 inh	697 NFkB inh	Mdm2-MdmX inh	VIM-2 inhibitor	aSyn 5UTR inh	Jurkat NFkB inh	Mdm2-MdmX conf	FLuc counter
CN(C)c1ccc(C=Nc2cnn(C)c2C(N)=O)cc1	-3.9	-3.8	52.4*	-4.6	·	-19.0	-1.2	·
Cc1onc(-c2ccccc2)c1CNC(=O)C1COc2ccccc2O1 (configuration not stated)	-3.6	6.4	-5.0	-2.5	10.7	13.9	·	·
CCc1ccccc1Nc1nc(-c2cccnc2)cs1	-1.1	-30.9	8.1	0.9	-47.4	-29.6	·	·
O=C(Cc1ccccc1)Nc1ncnc2c1C(c1ccccc1)c1c(ccc3ccccc13)O2 (configuration not stated)	·	21.2	90.0*	·	·	-1.5	23.2	·
Cc1ccc(NC(=O)c2ccccc2NS(=O)(=O)c2ccc(F)cc2)cc1S(=O)(=O)N1CCCCC1	-2.8	-21.2	89.4*	-1.9	32.9	-9.1	91.2*	28.2
c1cc2[nH]snc2c2nc(C3CC3)nc12	-3.4	-18.8	71.6*	0.3	-43.3	-0.2	72.8*	26.4
COc1ccc(/C=N/Nc2nc(Nc3ccccc3)nc(N3CCCC3)n2)cc1[N+](=O)[O-]	-0.2	16.5	97.4*	-0.7	22.9	-4.4	92.5*	60.8*
O=C(NCCN1CCOCC1)C1CCCN(S(=O)(=O)c2ccc(F)cc2)C1 (configuration not stated)	-1.8	17.7	9.2	-4.2	11.5	6.1	·	·
COc1ccc(C2=NS(=O)(=O)N(C)C(C(=O)Nc3ccc4c(c3)OCO4)=C2)cc1OC	-4.5	2.6	21.8	-1.4	-26.6	3.9	·	·
Cc1cc(C(=O)Nc2ccc(Cl)cc2)c(C)n1Cc1cccs1	1.2	-181.1	-5.4	-0.6	-67.2	-59.9	·	·
COc1cc(/C=C/[N+](=O)[O-])ccc1OC(=O)/C=C/c1ccc(F)cc1	-0.7	-20.0	72.8*	0.1	-71.6	-8.9	71.0*	50.9*
Cc1ccc(S(=O)(=O)Nc2cc(=O)[nH]c(SCc3ccc(Cl)cc3)n2)cc1	-2.9	·	·	-4.2	·	·	·	·
C[C@H](NC(=O)c1ccccc1)C(=O)N1CCN(c2ccccc2)CC1	-2.7	-3.6	18.8	-1.5	-3.0	12.4	·	·
O=C(Nc1ccc(NC(=O)c2sc3ccccc3c2Cl)cc1Cl)c1ccco1	-1.0	-70.3	89.1*	0.5	-58.6	-44.5	22.9	·
CN(C)CCCNC(=O)C[C@H]1C[C@H](C(=O)N2CCCCC2)[C@@]2(CCc3ccccc3)c3[nH]c4ccc(Cl)cc4c3CCN2C1=O	·	6.9	97.4*	·	·	·	91.0*	51.2*
Cc1cccc(NCc2ccc(O)c3ncccc23)c1	-3.6	-12.4	76.7*	-6.6	54.0	-4.2	74.2*	43.0*
O=C(CCCN1C(=O)/C(=C/c2cccs2)SC1=S)Nc1ccccc1O	-0.5	-8.2	54.1*	-3.0	-22.4	1.4	37.9	86.9*
CCCCCCCNC(=O)C1(CC2CC(c3ccc(Cl)cc3)=NO2)CCNCC1 (configuration not stated)	0.6	-25.3	100.3*	2.8	6.6	20.6	69.1*	25.4
CCOC(=O)c1c(C)n(-c2ccc(OC)cc2)c2ccc(O)c(CN(C)C)c12	-2.9	-61.6	63.7*	-1.0	-0.4	14.5	43.9*	53.7*
COc1cc(/C=N/Nc2nc(Nc3ccccc3)nc(-n3nc(C)cc3C)n2)cc(OC)c1OC	-6.0	20.9	68.6*	-6.4	-67.6	39.1	66.2*	78.1*
O=[N+]([O-])c1c(Nc2ccccc2O)cc(Cl)c2nonc12	-1.6	-31.4	94.8*	2.1	11.6	-6.7	99.8*	53.9*
O=C(OC1CCCCC1)c1ccc(NC(=O)C2CCCCC2)cc1	-4.0	-58.6	-1.9	-3.0	6.2	-25.7	·	·
O=C(Nc1ccnn1C1CCN(Cc2cc(Cl)ccc2O)CC1)C1CC1	-0.2	-0.3	24.5	-1.0	17.6	-2.8	·	·
O=[N+]([O-])c1cc(C(F)(F)F)ccc1NCCCCNS(=O)(=O)c1ccc(Cl)cc1	0.4	10.5	23.1	-1.1	18.7	-11.6	·	·
Brc1ccc(C2=Nn3c(nnc3-c3n[nH]c4c3CCC4)SC2)cc1	-2.0	17.6	80.2*	2.9	86.0*	48.4	79.5*	72.5*
SMILES	IMP-1 inh	697 NFkB inh	Mdm2-MdmX inh	VIM-2 inhibitor	aSyn 5UTR inh	Jurkat NFkB inh	Mdm2-MdmX conf	FLuc counter
CSc1nc2ccc3nc(NC(=O)c4ccc(C)cc4)sc3c2s1	-1.6	-17.3	61.3*	-2.4	-34.9	-12.2	26.3	·
COc1ccc2c(c1)c(CC(=O)Nc1nnc(C3CC3)s1)c(C)n2C(=O)c1ccc(Cl)cc1	-1.0	17.8	82.8*	-0.8	24.0	18.4	79.8*	64.8*
Cc1[nH]n(-c2nc(-c3ccc(Cl)cc3)cs2)c(=O)c1N=Nc1ccc(O)cc1	-1.6	-89.6	63.4*	-2.4	-118.2	26.0	35.9	83.2*
CN(C)c1ccc(/C=N/NC(=O)c2ccccc2)cc1	-1.7	-77.9	-74.6	-0.7	-120.0	-30.5	·	·
O=C(OCC1OC2C(Oc3nc(=O)ccn32)C1O)c1ccccc1 (configuration not stated)	-0.2	-12.4	5.3	-1.2	-2.3	3.4	·	·
O=c1[nH]cc(N=Cc2cc([N+](=O)[O-])ccc2O)c(=O)[nH]1	-1.3	3.2	28.4	-1.9	-4.0	-0.3	·	·
CC(C)CC(=O)Nc1c2c(nn1-c1ccc(F)cc1)CS(=O)C2 (configuration not stated)	0.3	-5.4	-6.8	1.0	-6.2	12.8	·	·
COc1cc(OC)c(NC(=O)C(=O)CC(=O)c2ccc(C)cc2C)cc1Cl	-1.9	5.8	51.5*	-1.6	5.1	-1.2	29.2	81.3*
CCOC(=O)c1c(NC(=O)COc2ccccc2OCC)sc2c1CC(C)(C)NC2(C)C	·	-14.0	96.5*	·	21.3	10.6	34.4	89.8*
N#C/C(=C\c1c(Cl)cccc1Cl)c1nc2ccccc2[nH]1	-1.1	4.7	-18.4	-0.2	-63.7	-14.0	·	·
Nc1nc(N)c(N=O)c(OCC2CCCCC2)n1	-4.5	-13.3	57.1*	-3.2	-17.6	3.8	33.4	·
O=C(c1ccc(S(=O)(=O)Cc2ccccc2F)c([N+](=O)[O-])c1)N1CCCCCC1	-2.4	20.6	27.0	-1.0	-24.0	9.1	·	·
O=C(COc1cc2oc(=O)c3c(c2cc1Cl)CCC3)Nc1ccc(CN2CCOCC2)cc1	-1.1	0.2	52.5*	4.6	11.2	-3.7	19.2	·
Brc1ccc2ncnc(Nc3ccc(N4CCOCC4)cc3)c2c1	-3.0	-5.6	62.0*	-2.9	-32.4	16.9	65.5*	25.5
